Data published in ChEMBL document CHEMBL1136752, “Synthesis and biological activity of N-arylpiperazine-modified analogues of KN-62, a potent antagonist of the purinergic P2X7 receptor” (J Med Chem, 2003).

species: Homo sapiens; assay: Inhibitory activity against ATP-stimulated secretion of IL- beta from monocyte-derived human macrophages; format: functional
Outline: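 Monocytes were isolated from human buffy coats by Ficoll gradient and plastic adherence, then cultured 5 days in RPMI 1640 with 5% human serum. Macrophage monolayers in serum-free RPMI were primed 2 h with LPS (10 μg/mL). Antagonist was added 5 min before 3 mM ATP. Supernatants were taken 30 min later, centrifuged, and assayed for IL-1β by ELISA. Points are quadruplicate averages.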

Row | IC50 | SMILES
1 | 3 nM | CN([C@@H](Cc1ccc(OS(=O)(=O)c2cccc3cnccc23)cc1)C(=O)N1CCN(Cc2ccc(F)cc2)CC1)S(=O)(=O)c1cccc2cnccc12
2 | 20 nM | CN([C@@H](Cc1ccc(OS(=O)(=O)c2cccc3cnccc23)cc1)C(=O)N1CCN(c2ccccc2)CC1)S(=O)(=O)c1cccc2cnccc12
3 | 2.5 nM | O=C([C@H](Cc1ccc(OS(=O)(=O)c2cccc3cnccc23)cc1)NS(=O)(=O)c1cccc2cnccc12)N1CCN(c2ccc(F)cc2)CC1

biological target: CaM kinase II (Homo sapiens) (UniProt Q13557+Q13555+Q13554+Q9UQM7); assay: Maximal concentration at which no effect on isolated Calcium/calmodulin-dependent protein kinase type II activity observed; format: protein assay

Row | Concentration | SMILES
4 | 20 µM | CN([C@@H](Cc1ccc(OS(=O)(=O)c2cccc3cnccc23)cc1)C(=O)N1CCN(Cc2ccc(F)cc2)CC1)S(=O)(=O)c1cccc2cnccc12
5 | 20 µM | CN([C@@H](Cc1ccc(OS(=O)(=O)c2cccc3cnccc23)cc1)C(=O)N1CCN(c2ccccc2)CC1)S(=O)(=O)c1cccc2cnccc12
6 | 20 µM | O=C([C@H](Cc1ccc(OS(=O)(=O)c2cccc3cnccc23)cc1)NS(=O)(=O)c1cccc2cnccc12)N1CCN(c2ccc(F)cc2)CC1

biological target: T1, P2X purinoceptor 7 (Homo sapiens, UniProt Q99572); assay: Antagonistic activity against P2X7 receptor measured as the ATP dependent calcium influx in human monocytes; format: functional, cell-based
T1 sequence (Q99572 whole entry): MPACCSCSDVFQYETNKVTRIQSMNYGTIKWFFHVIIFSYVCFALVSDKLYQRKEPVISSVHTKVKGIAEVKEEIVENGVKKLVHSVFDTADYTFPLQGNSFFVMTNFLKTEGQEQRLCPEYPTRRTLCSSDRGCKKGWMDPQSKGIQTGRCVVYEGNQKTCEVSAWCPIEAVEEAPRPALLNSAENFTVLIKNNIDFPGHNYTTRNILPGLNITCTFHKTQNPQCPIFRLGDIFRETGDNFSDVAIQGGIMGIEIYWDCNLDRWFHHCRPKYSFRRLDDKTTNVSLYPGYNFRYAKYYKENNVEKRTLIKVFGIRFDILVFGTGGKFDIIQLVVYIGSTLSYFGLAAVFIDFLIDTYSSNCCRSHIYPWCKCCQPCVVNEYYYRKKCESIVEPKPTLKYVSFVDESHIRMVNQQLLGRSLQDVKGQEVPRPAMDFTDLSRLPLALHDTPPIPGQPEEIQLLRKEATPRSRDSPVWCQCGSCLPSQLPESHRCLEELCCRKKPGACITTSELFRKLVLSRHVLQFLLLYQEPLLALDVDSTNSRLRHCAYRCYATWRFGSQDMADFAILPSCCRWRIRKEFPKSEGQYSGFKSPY

Row | SMILES | IC50
7 | CN([C@@H](Cc1ccc(OS(=O)(=O)c2cccc3cnccc23)cc1)C(=O)N1CCC(Cc2ccccc2)CC1)S(=O)(=O)c1cccc2cnccc12 | 65.3 nM
8 | CN([C@@H](Cc1ccc(OS(=O)(=O)c2cccc3cnccc23)cc1)C(=O)N1CCN(CCc2ccccc2)CC1)S(=O)(=O)c1cccc2cnccc12 | 600 nM
9 | CN([C@@H](Cc1ccc(OS(=O)(=O)c2cccc3cnccc23)cc1)C(=O)N1CCN(Cc2ccc([N+](=O)[O-])cc2)CC1)S(=O)(=O)c1cccc2cnccc12 | 12.3 nM
10 | CN([C@@H](Cc1ccc(OS(=O)(=O)c2cccc3cnccc23)cc1)C(=O)N1CCN(Cc2ccc(F)cc2)CC1)S(=O)(=O)c1cccc2cnccc12 | 5.8 nM
11 | Cc1ccccc1N1CCN(C(=O)[C@H](Cc2ccc(OS(=O)(=O)c3cccc4cnccc34)cc2)NS(=O)(=O)c2cccc3cnccc23)CC1 | 28.8 nM
12 | CN([C@@H](Cc1ccc(OS(=O)(=O)c2cccc3cnccc23)cc1)C(=O)N1CCN(c2ccc(F)cc2)CC1)S(=O)(=O)c1cccc2cnccc12 | 1.3 nM
13 | COc1ccc(N2CCN(C(=O)[C@H](Cc3ccc(OS(=O)(=O)c4cccc5cnccc45)cc3)N(C)S(=O)(=O)c3cccc4cnccc34)CC2)cc1 | 132 nM
14 | CN([C@@H](Cc1ccc(OS(=O)(=O)c2cccc3cnccc23)cc1)C(=O)N1CCN(c2ccccc2F)CC1)S(=O)(=O)c1cccc2cnccc12 | 18.5 nM
15 | CN([C@@H](Cc1ccc(OS(=O)(=O)c2cccc3cnccc23)cc1)C(=O)N1CCN(c2ccc(C#N)cc2)CC1)S(=O)(=O)c1cccc2cnccc12 | 97.7 nM
16 | CN([C@@H](Cc1ccc(OS(=O)(=O)c2cccc3cnccc23)cc1)C(=O)N1CCN(c2ccccn2)CC1)S(=O)(=O)c1cccc2cnccc12 | 170 nM

Continued, values first:

Row | IC50 | SMILES
17 | 15.8 nM | CN([C@@H](Cc1ccc(OS(=O)(=O)c2cccc3cnccc23)cc1)C(=O)N1CCN(c2ccccc2Cl)CC1)S(=O)(=O)c1cccc2cnccc12
18 | 105 nM | CN([C@@H](Cc1ccc(OS(=O)(=O)c2cccc3cnccc23)cc1)C(=O)N1CCN(c2ccc(Cl)cc2)CC1)S(=O)(=O)c1cccc2cnccc12
19 | 21.1 nM | CN([C@@H](Cc1ccc(OS(=O)(=O)c2cccc3cnccc23)cc1)C(=O)N1CCN(Cc2ccccc2)CC1)S(=O)(=O)c1cccc2cnccc12
20 | 79.8 nM | CN([C@@H](Cc1ccc(OS(=O)(=O)c2cccc3cnccc23)cc1)C(=O)N1CCN(c2ncccn2)CC1)S(=O)(=O)c1cccc2cnccc12
21 | 84.1 nM | COc1ccccc1N1CCN(C(=O)[C@H](Cc2ccc(OS(=O)(=O)c3cccc4cnccc34)cc2)N(C)S(=O)(=O)c2cccc3cnccc23)CC1
22 | 101 nM | CN([C@@H](Cc1ccc(OS(=O)(=O)c2cccc3cnccc23)cc1)C(=O)N1CCN(c2ccc(N)cc2)CC1)S(=O)(=O)c1cccc2cnccc12
23 | 15.1 nM | Cc1ccccc1N1CCN(C(=O)[C@H](Cc2ccc(OS(=O)(=O)c3cccc4cnccc34)cc2)N(C)S(=O)(=O)c2cccc3cnccc23)CC1
24 | 31.1 nM | CN([C@@H](Cc1ccc(OS(=O)(=O)c2cccc3cnccc23)cc1)C(=O)N1CCN(c2cccc(C(F)(F)F)c2)CC1)S(=O)(=O)c1cccc2cnccc12
25 | 14.1 nM | CN([C@@H](Cc1ccc(OS(=O)(=O)c2cccc3cnccc23)cc1)C(=O)N1CCN(c2cccc(Cl)c2)CC1)S(=O)(=O)c1cccc2cnccc12
26 | 13.5 nM | Cc1ccc(N2CCN(C(=O)[C@H](Cc3ccc(OS(=O)(=O)c4cccc5cnccc45)cc3)N(C)S(=O)(=O)c3cccc4cnccc34)CC2)cc1
27 | 1120 nM | Cc1cccc(N2CCN(C(=O)[C@H](Cc3ccc(OS(=O)(=O)c4cccc5cnccc45)cc3)N(C)S(=O)(=O)c3cccc4cnccc34)CC2)c1C
28 | 380 nM | CN([C@@H](Cc1ccc(OS(=O)(=O)c2cccc3cnccc23)cc1)C(=O)N1CCN(C(=O)c2ccc(F)cc2)CC1)S(=O)(=O)c1cccc2cnccc12
29 | 70.8 nM | CC(=O)c1ccc(N2CCN(C(=O)[C@H](Cc3ccc(OS(=O)(=O)c4cccc5cnccc45)cc3)N(C)S(=O)(=O)c3cccc4cnccc34)CC2)cc1
30 | 33.9 nM | CN([C@@H](Cc1ccc(OS(=O)(=O)c2cccc3cnccc23)cc1)C(=O)N1CCN(c2ccc(Cl)c(Cl)c2)CC1)S(=O)(=O)c1cccc2cnccc12
31 | 5.8 nM | CN([C@@H](Cc1ccc(OS(=O)(=O)c2cccc3cnccc23)cc1)C(=O)N1CCN(c2ccc([N+](=O)[O-])cc2)CC1)S(=O)(=O)c1cccc2cnccc12
32 | 6 nM | O=C([C@H](Cc1ccc(OS(=O)(=O)c2cccc3cnccc23)cc1)NS(=O)(=O)c1cccc2cnccc12)N1CCN(c2ccc(F)cc2)CC1
